Test results as given in ChEMBL document CHEMBL1140547, “Potent oxindole based human beta3 adrenergic receptor agonists” (Bioorg Med Chem Lett, 2007).

Legend:
[1] = target: Beta-1 adrenergic receptor (Homo sapiens, UniProt P08588); assay: Agonist activity at human beta-1 adrenergic receptor expressed in CHO cells assessed as cAMP level; type: functional, cell-based
[2] = test system: Cardiac atrium; assay: Effect on rat atrial tachycardia assessed as increase in heart rate; type: functional
How it was run: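 Isolated rat atria were used to score tachycardia. The value is the maximal response, or the response at a single fixed high agonist level when no maximum was reached.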

[3] = target: T1, Beta-3 adrenergic receptor (Homo sapiens, UniProt P13945); assay: Agonist activity at human beta-3 adrenergic receptor expressed in CHO cells assessed as cAMP level relative to isoproterenol; type: functional, cell-based
How it was run: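 CHO cells expressing human β3 adrenergic receptor; agonism read out as cAMP level. Intrinsic activity taken as the compound's maximal response expressed as percentage of the maximal response to isoproterenol at […]; n = 3.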
Target sequence in this assay (P13945 whole entry, looked up): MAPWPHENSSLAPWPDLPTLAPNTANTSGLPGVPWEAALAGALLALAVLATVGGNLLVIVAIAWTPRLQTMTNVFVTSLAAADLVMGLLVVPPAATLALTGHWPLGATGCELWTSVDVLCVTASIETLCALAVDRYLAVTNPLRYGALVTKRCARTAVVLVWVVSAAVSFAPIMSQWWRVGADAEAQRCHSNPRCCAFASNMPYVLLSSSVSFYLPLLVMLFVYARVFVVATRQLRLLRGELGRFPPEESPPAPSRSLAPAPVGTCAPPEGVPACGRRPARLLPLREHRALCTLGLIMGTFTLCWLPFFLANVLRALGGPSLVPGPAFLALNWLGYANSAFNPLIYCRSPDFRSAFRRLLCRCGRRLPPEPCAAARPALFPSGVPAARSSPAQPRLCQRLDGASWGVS

[4] = target: Beta-2 adrenergic receptor (Homo sapiens, UniProt P07550); assay: Agonist activity at human beta-2 adrenergic receptor expressed in CHO cells assessed as cAMP level; type: functional, cell-based
[5] = target: T1, Beta-3 adrenergic receptor; assay: Agonist activity at human beta-3 adrenergic receptor expressed in CHO cells assessed as cAMP level; type: functional, cell-based
How it was run: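 cAMP accumulation measured in CHO cells expressing the human β receptor. Intrinsic activity is the compound's maximal response as a percentage of the maximal isoproterenol response.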
Target sequence in this assay (P13945 whole entry): as the sequence (P13945 whole entry, looked up) above

[6] = test system: Rattus norvegicus; assay: Increase in energy expenditure in diet induced obese Long Evans rat at 1 mg/kg, po after 20 hrs relative to control; type: functional
How it was run: (§1)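 Diet-induced obese Long Evans rats received one oral dose (1 or 10 mg/kg) or vehicle. Indirect calorimetry tracked respiratory quotient over 24 h. RQ reduction and energy expenditure increase were expressed as % versus vehicle over 20 h. Food consumption was recorded in g. Statistical significance was assessed against vehicle.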

[7] = test system: Rattus norvegicus; assay: Increase in energy expenditure in diet induced obese Long Evans rat at 10 mg/kg, po after 20 hrs relative to control; type: functional; how it was run: as §1
[8] = test system: Rattus norvegicus; assay: Effect on food consumption in diet induced obese Long Evans rat at 10 mg/kg, po; type: functional; how it was run: as §1
[9] = test system: Rattus norvegicus; assay: Effect on food consumption in diet induced obese Long Evans rat at 1 mg/kg, po; type: functional; how it was run: as §1
[10] = target: Beta-3 adrenergic receptor (Rattus norvegicus, UniProt P26255); assay: Agonist activity at rat beta-3 adrenergic receptor; type: functional
[11] = Oral bioavailability in F344 rat; settings: in vivo
[12] = test system: Rattus norvegicus; assay: Reduction in respiratory quotient in diet induced obese Long Evans rat at 10 mg/kg, po after 20 hrs relative to control; type: functional; parameters: scale not given: the % may be the effect or the level left; how it was run: as §1
[13] = test system: Rattus norvegicus; assay: Reduction in respiratory quotient in diet induced obese Long Evans rat at 1 mg/kg, po after 20 hrs relative to control; type: functional; parameters: scale not given: the % may be the effect or the level left; how it was run: as §1
[14] = Oral bioavailability in rat […]; type: ADME, organism-based; settings: in vivo

Sequence of Beta-2 adrenergic receptor (P07550 whole entry): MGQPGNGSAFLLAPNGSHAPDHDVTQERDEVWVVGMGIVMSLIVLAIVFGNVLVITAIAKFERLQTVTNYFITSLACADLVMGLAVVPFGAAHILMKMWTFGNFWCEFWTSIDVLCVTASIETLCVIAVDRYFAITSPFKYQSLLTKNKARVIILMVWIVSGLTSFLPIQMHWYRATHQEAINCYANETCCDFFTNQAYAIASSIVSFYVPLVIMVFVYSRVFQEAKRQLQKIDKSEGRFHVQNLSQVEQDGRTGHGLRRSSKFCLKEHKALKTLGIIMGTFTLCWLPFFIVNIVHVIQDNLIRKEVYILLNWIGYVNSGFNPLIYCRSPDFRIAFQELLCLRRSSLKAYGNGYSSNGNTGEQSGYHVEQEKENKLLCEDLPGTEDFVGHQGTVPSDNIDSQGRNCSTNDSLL
Sequence of Beta-1 adrenergic receptor (P08588 whole entry): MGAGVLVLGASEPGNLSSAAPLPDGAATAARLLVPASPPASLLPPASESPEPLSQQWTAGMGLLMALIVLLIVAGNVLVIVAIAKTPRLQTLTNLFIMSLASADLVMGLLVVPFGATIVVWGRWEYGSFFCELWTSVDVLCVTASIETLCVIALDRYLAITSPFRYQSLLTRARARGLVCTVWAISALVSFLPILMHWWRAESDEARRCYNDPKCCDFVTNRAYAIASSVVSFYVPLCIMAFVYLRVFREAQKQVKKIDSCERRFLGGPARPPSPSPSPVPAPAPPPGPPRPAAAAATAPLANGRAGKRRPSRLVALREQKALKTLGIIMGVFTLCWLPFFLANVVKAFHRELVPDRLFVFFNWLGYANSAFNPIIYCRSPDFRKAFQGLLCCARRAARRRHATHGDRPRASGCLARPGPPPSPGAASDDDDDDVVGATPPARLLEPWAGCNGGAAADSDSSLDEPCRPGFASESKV
Sequence of Beta-3 adrenergic receptor (Rattus norvegicus, UniProt P26255) (P26255 whole entry): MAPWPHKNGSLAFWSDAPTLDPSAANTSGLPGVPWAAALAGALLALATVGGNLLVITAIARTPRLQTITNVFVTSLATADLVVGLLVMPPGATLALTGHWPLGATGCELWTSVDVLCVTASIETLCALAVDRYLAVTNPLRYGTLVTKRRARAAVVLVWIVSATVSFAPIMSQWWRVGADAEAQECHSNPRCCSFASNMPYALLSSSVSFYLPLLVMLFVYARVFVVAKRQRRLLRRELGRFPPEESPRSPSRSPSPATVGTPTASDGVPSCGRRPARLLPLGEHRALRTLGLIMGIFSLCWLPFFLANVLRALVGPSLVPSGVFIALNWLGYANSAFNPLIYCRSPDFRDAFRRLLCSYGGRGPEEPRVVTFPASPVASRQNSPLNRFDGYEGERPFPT

| EC50 [1] [nM] | Emax [3] [%] | EC50 [4] [nM] | EC50 [5] [nM] | EC50 [10] [nM] | bioavailability [11] [%] | bioavailability [14] [%] | SMILES | Activity [2] [%] | Activity [6] [%] | Activity [7] [%] | Activity [8] [g] | Activity [9] [g] | Activity [12] [%] | Activity [13] [%] |
| --- | --- | --- | --- | --- | --- | --- | --- | --- | --- | --- | --- | --- | --- | --- |
| > 10000 | 72.6 | > 10000 | 12 |  |  |  | CC1C(=O)Nc2cccc(OC[C@@H](O)CNC(C)(C)Cc3ccc(Oc4ccc(C(N)=O)cn4)cc3)c21 (stereo not given in full) | 10.4 |  |  |  |  |  |  |
| > 10000 | 67.9 | > 10000 | 5.2 | 6.5 | 10 | 10 | CC(C)(Cc1ccc(Oc2ccc(C(N)=O)cn2)cc1)NC[C@H](O)COc1cccc2c1C(C)(C)C(=O)N2 | 9.7 | 8 | 14 | 11.8 | 13.7 | 45 | 31 |
| > 10000 | 48.5 | > 10000 | 268 |  |  |  | CC(C)(Cc1ccc(Oc2ccc(C(N)=O)cn2)cc1)NC[C@H](O)COc1cccc2c1C(Cc1ccccc1)(Cc1ccccc1)C(=O)N2 |  |  |  |  |  |  |  |
| > 10000 | 41 | > 10000 | 8.3 |  |  |  | CC(C)(Cc1ccc(Oc2ccc(C(N)=O)cn2)cc1)NC[C@H](O)COc1cccc2c1C1(CCCCC1)C(=O)N2 | 16 |  |  |  |  |  |  |
| > 10000 | 14.2 | > 10000 | 2.7 |  |  |  | CCC1(CC)C(=O)Nc2cccc(OC[C@@H](O)CNC(C)(C)Cc3ccc(Oc4ccc(C(N)=O)cn4)cc3)c21 | 2 |  |  |  |  |  |  |
| > 10000 | 71.2 | > 10000 | 17.6 |  |  |  | CC(C)(Cc1ccc(Oc2ccc(C(N)=O)cn2)cc1)NC[C@H](O)COc1cccc2c1C1(CCC1)C(=O)N2 | 14.8 |  |  |  |  |  |  |
| > 10000 | 41.7 | > 10000 | 13.9 |  |  |  | CC(C)C1C(=O)Nc2cccc(OC[C@@H](O)CNC(C)(C)Cc3ccc(Oc4ccc(C(N)=O)cn4)cc3)c21 (stereo not given in full) |  |  |  |  |  |  |  |
| > 10000 | 50.5 | > 10000 | 24.4 |  |  |  | CC(C)(Cc1ccc(Oc2ccc(C(N)=O)cn2)cc1)NC[C@H](O)COc1cccc2c1CC(=O)N2 | 19.5 |  |  |  |  |  |  |
| > 10000 | 15.6 | > 10000 | 12.3 |  |  |  | CC(C)(Cc1ccc(Oc2ccc(C(N)=O)cn2)cc1)NC[C@H](O)COc1cccc2c1C(Cc1ccccc1)C(=O)N2 (stereo not given in full) |  |  |  |  |  |  |  |
| > 10000 | 66.3 | > 10000 | 10.6 |  |  |  | CC(C)(Cc1ccc(Oc2ccc(C(N)=O)cn2)cc1)NC[C@H](O)COc1cccc2c1C1(CCCC1)C(=O)N2 | 8.6 |  |  |  |  |  |  |
| > 10000 | 49.4 | > 10000 | 14 |  |  |  | CC(C)CC1C(=O)Nc2cccc(OC[C@@H](O)CNC(C)(C)Cc3ccc(Oc4ccc(C(N)=O)cn4)cc3)c21 (stereo not given in full) |  |  |  |  |  |  |  |

| SMILES | EC50 [1] [nM] | Emax [3] [%] | EC50 [4] [nM] | EC50 [5] [nM] | EC50 [10] [nM] | bioavailability [11] [%] | bioavailability [14] [%] | Activity [2] [%] | Activity [6] [%] | Activity [7] [%] | Activity [8] [g] | Activity [9] [g] | Activity [12] [%] | Activity [13] [%] |
| --- | --- | --- | --- | --- | --- | --- | --- | --- | --- | --- | --- | --- | --- | --- |
| CC(C)(Cc1ccc(Oc2ccc(C(N)=O)cn2)cc1)NC[C@H](O)COc1cccc2c1C1(CC1)C(=O)N2 | 58.3 | 76.8 | 35.2 | 6.6 |  |  |  | 13.2 |  |  |  |  |  |  |
